High-throughput results as filed in PubChem BioAssay.
RTF Ca sens act: cardiac RTF calcium sensitization; AID 493008; actives 0.24% (n = 340,000); IANBD-labeled TnC RTF fluorescence at EC20 calcium; 0% EC20 calcium, 100% full calcium; activation, % at 7.2 µM;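 active = activation above the mean over all tested compounds plus 3 SD, cut at about 30% in these data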;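 note: rise in fluorescence read as greater calcium sensitivity of cardiac thin filaments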
UCH37 inh: blocks the human deubiquitinase UCH37; Q9Y5K5; purified proteasome/UCH37, Ub-AMC cleavage fluorescence; inhibition, % (no concentration beside the values); actives 0.33% (n = 330,000); AID 588478;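 active = mean inhibition over replicate wells above about 20%, limit read from the data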;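 note: 0% = compound-free wells with enzyme and 100% = wells lacking proteasome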
Target sequence (Q9Y5K5 whole entry, looked up): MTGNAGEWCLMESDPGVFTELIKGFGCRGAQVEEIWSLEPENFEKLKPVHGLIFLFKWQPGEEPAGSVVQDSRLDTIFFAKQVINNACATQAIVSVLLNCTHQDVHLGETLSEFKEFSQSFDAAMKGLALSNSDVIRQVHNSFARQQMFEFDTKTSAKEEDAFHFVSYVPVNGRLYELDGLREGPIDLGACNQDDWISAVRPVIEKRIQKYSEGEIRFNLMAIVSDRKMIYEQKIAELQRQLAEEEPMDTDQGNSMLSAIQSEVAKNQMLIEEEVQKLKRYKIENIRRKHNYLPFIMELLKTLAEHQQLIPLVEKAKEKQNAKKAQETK
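Material: Human UCH37 enzyme supplied as purified proteasome complex | Schedule: 30 min preincubation with enzyme, 25 min cleavage at room temperature | Detection: AMC fluorescence 355/460 nm | Measure: % inhibition of Ub-AMC cleavage fluorescence | Controls: Wells without proteasome as full block, compound-free enzyme plus substrate as uninhibited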
Efflux pump mplx: antifungal efflux pump inhibition, Nile Red retention; S. cerevisiae Candida pump triplex; inhibition, % at 10 µM; actives 0.44% (n = 330,000); AID 485275;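 active = plate passing quality check with inhibition over a set limit, or well fluorescence over plate mean plus 4 SD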;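 note: Nile Red retained in pooled yeast measured as flow cytometry median fluorescence; 0% = buffer negative control and 100% = Enniatin B positive control; higher means more Nile Red kept so more efflux inhibition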
ARNT-TACC3 inh: disrupts binding between human ARNT and TACC3; actives 0.66% (n = 390,000); AlphaScreen His-ARNT PAS-B/GST-TACC3 binding, luminescence; TACC3 fragment carries E629A point mutation; AID 623870; inhibition, % at 9.99 µM;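 active = mean inhibition of replicates at least 50% and at least half of replicates each reaching 50%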;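 note: 0% = complete ARNT plus TACC3 wells and 100% = ARNT alone without TACC3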
SUMO Mot1 rescue: blocks SUMOylation pathway, rescuing yeast Mot1-301 growth | AID 2716 | growth rescue, % at 18.8 µM | actives 1% (n = 320,000) | S. cerevisiae Mot1-301 growth rescue, ATP luminescence, 38.5C; percent above DMSO median, 100 means doubled;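 active = every valid replicate shows activation above 250% relative to neutral control wells; inactive = the rest, any valid replicate at or below 250%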;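 note: OY570 slx delta 5 strain wells were the positive control but not used for scaling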
RTF Ca sens inh: cardiac RTF calcium desensitization. inhibition, % at 7.15 µM. P19429+P45379. IANBD-labeled cardiac RTF, Ca2+ fluorescence. AID 493244. actives 0.12% (n = 340,000);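 active = inhibition above the mean inhibition of all tested compounds plus 3 SD, cut at about 17% in these data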;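 note: assay run at fixed EC70 calcium of 1.6 mM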
Cmpd fluor yeast: flagged as fluorescent in efflux inhibitor counter-screen | shares compounds with Efflux pump mplx | S. cerevisiae AD/pABC3, compound fluorescence, flow cytometry | fluorescence ratio to DMSO, % at 10 µM | actives 4% (n = 1,700) | AID 588517;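 active = fluorescence ratio to DMSO above its plate's cutoff, the plate mean ratio plus 5 SD, cut at about 210% in these data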;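 note: unstained yeast with no Nile Red so the signal is compound autofluorescence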
CaMdr1 efflux inh: inhibitors of Candida albicans Mdr1 efflux pump; AID 588518; S. cerevisiae AD/CaMDR1, Nile Red efflux, flow cytometry; actives 1% (n = 1,700); shares compounds with Efflux pump mplx; inhibition, % at 10 µM; in the data active = inhibition above about 26%;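 note: 0% = DMSO vehicle and 100% = reference inhibitor; higher means more Nile Red retained so more efflux inhibition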
Cdr2 pump inh: Candida Cdr2 efflux pump inhibition; shares compounds with Efflux pump mplx; S. cerevisiae AD/CaCDR2, Nile Red retention, flow cytometry; Nile Red retention ratio vs DMSO, % at 10 µM; actives 4% (n = 1,700); AID 588520; in the data active = Nile Red retention ratio vs DMSO above about 190%;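 note: higher ratio means more blocking of Cdr2 efflux of the dye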
Cdr1 pump inh: Candida Cdr1 efflux pump inhibition | shares compounds with Efflux pump mplx | S. cerevisiae AD/CaCDR1, Nile Red efflux, flow cytometry | inhibition, % at 10 µM | actives 1% (n = 1,700) | AID 588522;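 active = inhibition above the screen-wide mean plus twice its standard deviation, cut at about 32% in these data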
Starred values were filed as active, the others as inactive. Most compounds without a hit are left out; they make up all but 2.1% or so of the library.

Screening COC(=O)c1sccc1NC(=O)c1cccc(OC)c1 returned RTF Ca sens act -4, UCH37 inh 2, Efflux pump mplx 0, ARNT-TACC3 inh -6, SUMO Mot1 rescue -10 and RTF Ca sens inh 1.
Screening CC1=C(C)CC(C(=O)Nc2cccc([N+](=O)[O-])c2)C(C(=O)O)C1 (centres undefined) returned RTF Ca sens act -1, UCH37 inh 7, Efflux pump mplx 35*, ARNT-TACC3 inh -3, SUMO Mot1 rescue -1, RTF Ca sens inh 10, Cmpd fluor yeast 98, CaMdr1 efflux inh 0, Cdr2 pump inh 91 and Cdr1 pump inh 0.
CCn1c(SCC(=O)NN=C(C)c2ccncc2)nc2ccccc21 was read as UCH37 inh 1.
For Cc1ccc(-c2cc(C(=O)NCc3cccnc3)no2)cc1 the results were RTF Ca sens act 10, UCH37 inh -1, Efflux pump mplx 0, ARNT-TACC3 inh 0, SUMO Mot1 rescue 10 and RTF Ca sens inh 1.
For Cc1ccc(-n2nc3c(=O)n(CC(=O)NCc4cccs4)nc(C)c3c2C)cc1 the results were RTF Ca sens act 1, UCH37 inh 2, Efflux pump mplx 0, ARNT-TACC3 inh 15, SUMO Mot1 rescue -6, RTF Ca sens inh -10, Cmpd fluor yeast 99, CaMdr1 efflux inh 0, Cdr2 pump inh 105 and Cdr1 pump inh 0.
O=C(O)c1ccc(N2C(=O)/C(=C/c3ccc(-c4ccc([N+](=O)[O-])cc4)o3)C=C2c2ccccc2)cc1 was read as RTF Ca sens act -9, UCH37 inh 6, Efflux pump mplx 4.7*, SUMO Mot1 rescue 259, RTF Ca sens inh -2, Cmpd fluor yeast 734*, CaMdr1 efflux inh 2, Cdr2 pump inh active and Cdr1 pump inh 2.
`O=C(O)c1ccc(-c2ccc(/C=c3/sc4nc5ccccc5n4c3=O)o2)cc1Cl` gave RTF Ca sens act 5, Efflux pump mplx 0.8*, SUMO Mot1 rescue 122, RTF Ca sens inh -7, Cmpd fluor yeast 103, CaMdr1 efflux inh 0, Cdr2 pump inh 148 and Cdr1 pump inh 0.
Screening NC(=O)c1ccccc1N/C=C/C(=O)c1ccc(Cl)cc1 returned RTF Ca sens act -3, UCH37 inh -16, Efflux pump mplx 0, ARNT-TACC3 inh -4, SUMO Mot1 rescue 26 and RTF Ca sens inh 1.
COc1ccc(/C=N/N=C2/NC(=O)C(CC(=O)O)S2)cc1OCc1ccc(Cl)cc1 (centres undefined) was read as RTF Ca sens act -3, Efflux pump mplx 13*, ARNT-TACC3 inh 5, SUMO Mot1 rescue -1, RTF Ca sens inh 7, Cmpd fluor yeast 95, CaMdr1 efflux inh 0, Cdr2 pump inh 105 and Cdr1 pump inh 0.
For CC(C)CCNC(=O)CCSCCC(=O)NCCC(C)C the results were RTF Ca sens act 0, UCH37 inh -2, Efflux pump mplx 8.9*, ARNT-TACC3 inh 30, SUMO Mot1 rescue -15, RTF Ca sens inh -2, Cmpd fluor yeast 103, CaMdr1 efflux inh 0, Cdr2 pump inh 98 and Cdr1 pump inh 0.
Screening CCCCC1(C(=O)OCC)CC(CSC(=N)N)OC1=O (centres undefined) returned RTF Ca sens act -6, UCH37 inh 5, Efflux pump mplx 0.6*, ARNT-TACC3 inh -1, SUMO Mot1 rescue -4, RTF Ca sens inh -2, Cmpd fluor yeast 92, CaMdr1 efflux inh 0, Cdr2 pump inh 104 and Cdr1 pump inh 0.
Screening CCCc1nn2c(=O)cc(CSCC(=O)Nc3ccc(F)cc3)nc2s1 returned RTF Ca sens act 2, UCH37 inh 3, Efflux pump mplx 1.9*, ARNT-TACC3 inh -20, SUMO Mot1 rescue 0, RTF Ca sens inh -8, Cmpd fluor yeast 100, CaMdr1 efflux inh 0, Cdr2 pump inh 100 and Cdr1 pump inh 0.
